ChEMBL document CHEMBL1146180, “Synthesis and evaluation of [18F] labeled pyrimidine nucleosides for positron emission tomography imaging of herpes simplex virus 1 thymidine kinase gene expression” (J Med Chem, 2006)

Experiments:
RG2 [1] = assay: Uptake in HSV1 thymidine kinase expressing rat RG2TK+ cells; type: ADME, cell-based
Outline: (§1)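 Paired time-course uptake over 120 min in HSV1-tk transduced RG2TK+ and wild-type RG2 cells. Medium held 18F tracer (10 kBq/mL) with [3H]TdR (3.7 kBq/mL) and [14C]FIAU (0.37 kBq/mL) as references. 18F gamma-counted at once, 3H/14C by liquid scintillation 24-36 h later. Net accumulation rate, (mL medium/min)/g cells, taken from slope of (dpm/g cells)/(dpm/mL medium) vs time and normalized to TdR.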

[2] = Partition coefficient, log P at pH 7.4; type: physicochemical; settings: octanol/water
Outline: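 Octanol/PBS shake-flask: 20 µL radiolabeled tracer in saline added to 0.5 mL each 1-octanol and PBS (pH 6.4, 7.0, 7.4, 8.4); vortexed 1 min, centrifuged 5 min; 20 µL of each layer weighed and 18F gamma-counted (400-550 keV). log P = log10(counts per g octanol / counts per g water).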

RG2 [3] = assay: Ratio of uptake in rat RG2TK+ cells to RG2 cells; type: ADME, cell-based; outline: as §1
RG2 [4] = assay: Uptake in rat RG2 cells; type: ADME, cell-based; outline: as §1

| Structure (SMILES) | Drug uptake (RG2 [1]) [µL/min/mg] | logD [2] | Ratio (RG2 [3]) | Drug uptake (RG2 [4]) [µL/min/mg] |
| --- | --- | --- | --- | --- |
| O=c1[nH][14c](=O)n([C@@H]2O[C@H](CO)[C@@H](O)[C@@H]2F)cc1I | 274 | -0.1 | 5.7 | 48 |
| Nc1nc(=O)c2ncn(CCC(CO)C[18F])c2[nH]1 (stereo not drawn) | 22 | – | 6.9 | 3.2 |
| Nc1nc(O)c2ncn(COC(CO)C[18F])c2n1 (stereo not drawn) | 7.7 | – | 19 | 0.4 |
| O=c1[nH]c(=O)n([C@@H]2O[C@H](CO)[C@@H](O)[C@@H]2[18F])cc1/C=C/Br | 35 | 1.02 | – | -1 |

Other lines, results leading:

| Drug uptake (RG2 [1]) [µL/min/mg] | logD [2] | Ratio (RG2 [3]) | Drug uptake (RG2 [4]) [µL/min/mg] | Structure (SMILES) |
| --- | --- | --- | --- | --- |
| 51 | 0.03 | 13 | 4 | O=c1[nH]c(=O)n([C@@H]2O[C@H](CO)[C@@H](O)[C@@H]2[18F])cc1C(F)(F)F |
| 290 | – | 550 | 0.53 | O=c1[nH]c(=O)n([C@@H]2O[C@H](CO)[C@@H](O)[C@@H]2F)cc1CC[18F] |
| 14 | 0.5 | – | -1 | CCCc1cn([C@@H]2O[C@H](CO)[C@@H](O)[C@@H]2[18F])c(=O)[nH]c1=O |
